Laboratory results: ChEMBL document CHEMBL3414436, “Strong antibacterial properties of anion transporters: a result of depolarization and weakening of the bacterial membrane” (J Med Chem, 2015)
The source made the active and inactive calls. No cut-off for these calls is given here.

Columns and labels:
[1] = tested on: Escherichia coli; assay: Induction of membrane depolarization in Escherichia coli SK037 expressing TolC mutant at 40 times MIC after 2 hrs by diSC25 dye-based fluorescence assay; type: functional, organism-based
Summary of the method: (§1)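 E. coli SK037 grown overnight in LB at 37°C, washed in 5 mM HEPES pH 7.3 with 20 mM glucose and diluted to A600 0.15. diSC25 (1 µM final) equilibrated 1 h at 37°C to a stable baseline. Compound in DMSO added to 0.4 mM or 1 mM final. Fluorescence ex 600/em 660 nm followed ~2 h with stirring at 37°C.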

[2] = tested on: Lipid bilayer; assay: Binding affinity to DPPC liposomes assessed as induction of chloride ion efflux at 35 to 45 degC after 250 secs by fluorimetric analysis; details: Microsome
Summary of the method: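 Lucigenin-loaded (2 mM) DPPC LUVs (100 nm extruded) containing 100 mM NaCl and 10 mM sodium phosphate pH 6.4, external dye removed by gel filtration. Vesicles diluted into 2.5 mL stirred phosphate buffer at 35, 40 or 45°C. Transporter in MeOH added at t = 50 s to 10 mol% relative to lipid; Triton X-100 lysis at 300 s. Fluorescence ex 372/em 503 nm. Average of three runs.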

[3] = tested on: Escherichia coli; assay: Induction of membrane permeabilization in Escherichia coli SK037 expressing TolC mutant at 40 times MIC after 2 hrs by diSC25 dye-based fluorescence assay; type: functional, organism-based; summary of the method: as §1
[4] = Binding affinity to egg yolk phosphotidylcholine liposomes assessed as induction of chloride ion efflux after 250 secs by fluorimetric analysis relative to lipid
Summary of the method: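 EYPC LUVs (100 nm extruded) loaded with 2 mM lucigenin, 100 mM NaCl and 10 mM sodium phosphate pH 6.4. Liposomes are suspended in NaNO3 buffer at 37 °C. Transporter in MeOH, at various concentrations, is added at 50 s and Triton X-100 lysis at 300 s. Chloride efflux is read as lucigenin fluorescence (ex 372, em 503 nm). Traces are averaged over triplicates.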

[5] = tested on: Bacillus thuringiensis; assay: Antibacterial activity against Bacillus thuringiensis HD73 measured for 24 hrs; type: functional
Summary of the method: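 Broth microdilution in LB. Overnight 37 °C preculture, regrown to OD600 0.5, diluted to OD600 0.1. Wells hold culture plus compound in DMSO (DMSO max 2.5% v/v final). Incubated at 37 °C with stirring, OD600 read at 0, 4, 8 and 24 h. MIC is the lowest concentration with no detectable growth. Triplicates from independent cultures.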

[6] = tested on: Escherichia coli; assay: Antibacterial activity against Escherichia coli SK037 expressing TolC mutant measured for 24 hrs; type: functional
Summary of the method: (§2)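 Broth microdilution in LB at 37°C. Overnight precultures regrown to OD600 0.5, then diluted to OD600 0.1. Compound added in DMSO, final DMSO max 2.5% (v/v). Plates stirred; OD600 read at 0, 4, 8 and 24 h. MIC taken as lowest concentration with no detectable growth. Triplicates from independent cultures.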

[7] = tested on: Escherichia coli; assay: Ratio of MIC for wild type Escherichia coli DH5alpha to MIC for Escherichia coli SK037 expressing TolC mutant; type: functional
[8] = tested on: Escherichia coli; assay: Antibacterial activity against wild type Escherichia coli DH5alpha measured for 24 hrs; type: functional, DH5[alpha]; summary of the method: as §2
[9] = tested on: Escherichia coli; assay: Antibacterial activity against Escherichia coli SK037 expressing TolC mutant assessed as change in cell morphology and membrane damage after 12 to 24 hrs by field emission scanning electron microscopic analysis; type: functional, organism-based
Summary of the method: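 E. coli SK037 grown in LB, washed three times, resuspended in 10 mM PBS pH 7.4 and diluted to A600 1.20 (9 x 10^8 CFU/mL). Cells exposed to 0.04 mM or 0.08 mM compound (added in DMSO) on poly-lysine-coated glass slides at 37°C for 12 h or 24 h. Fixed with 2.5% glutaraldehyde, stained with 1% OsO4, ethanol-dehydrated, critical-point dried, carbon-coated, imaged by field emission SEM.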

[10] = Induction of nitrate anions efflux in chloroform phase at 1 mM by fluorescence-based U-tube method; type: physicochemical; details: 1000 µM
Summary of the method: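 U-tube: 10 mL chloroform containing 1 mM ionophore separates 5 mL of 0.1 mM aqueous lucigenin (donor arm) from 5 mL water (receiving arm). Lucigenin fluorescence in the receiving phase is monitored at ex 372 and em 503 nm. Neat chloroform serves as control.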

[11] = Hemolytic activity in human RBC at 25 uM after 1 hr relative to control; type: ADME, cell-based, Erythrocyte; details: red blood cells (RBC), read-out: Activity
Summary of the method: (§3)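 Human type O erythrocytes are washed in PBS and used at 2% v/v. Two-fold serial dilutions in DMSO are added, then incubated for 1 or 24 h at 37 °C with gentle shaking. After centrifugation at 2000g, hemoglobin release is read as supernatant A405. It is normalized to PBS (0%) and 0.5% Triton X-100 (100%). Mean of three experiments.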

[12] = Hemolytic activity in human RBC at 25 uM after 24 hrs relative to control; type: cell-based, Erythrocyte; details: red blood cells (RBC), read-out: Activity; summary of the method: as §3
[13] = Bacillus thuringiensis, HD73, 24 h, read-out: MIC
[14] = Escherichia coli, SK037, 24 h, read-out: MIC
[15] = Escherichia coli, DH5[alpha], 24 h, read-out: MIC

Row | SMILES | EC50 [4] [mol%] | MIC [5, 13] [µM] | MIC [6, 14] [µM] | Ratio [7] | MIC [8, 15] [µM] | other results
1 | C(#Cc1ccc(C[n+]2cn(Cc3cccc(Cn4c[n+](Cc5ccc(C#Cc6ccccc6)cc5)c5ccccc54)n3)c3ccccc32)cc1)c1ccccc1.O=S(=O)([N-]S(=O)(=O)C(F)(F)F)C(F)(F)F.O=S(=O)([N-]S(=O)(=O)C(F)(F)F)C(F)(F)F [listing 1 of 2 here] |  |  |  |  |  | Activity [1]: Active; Activity [2]: Active; Activity [3]: Active
2 | C(#Cc1ccc(Cn2c[n+](Cc3ccc(C#Cc4ccccc4)cc3)c3ccccc32)cc1)c1ccccc1.O=S(=O)([N-]S(=O)(=O)C(F)(F)F)C(F)(F)F [listing 1 of 2 here] | 5.8 | 10 | 25 | 2.5 | > 100 | 
3 | C(#Cc1ccc(C[n+]2cn(-c3cccc(-n4c[n+](Cc5ccc(C#Cc6ccccc6)cc5)c5ccccc54)n3)c3ccccc32)cc1)c1ccccc1.O=S(=O)([O-])C(F)(F)F.O=S(=O)([O-])C(F)(F)F | 12 |  |  |  |  | MIC [5]: 10 µM; MIC [8]: >100 µM
4 | C(#Cc1ccc(C[n+]2cn(-c3cccc(-n4c[n+](Cc5ccc(C#Cc6ccccc6)cc5)c5ccccc54)n3)c3ccccc32)cc1)c1ccccc1.[Br-].[Br-] | 24 | 10 | > 100 |  | > 100 | 
5 | C(#Cc1ccc(C[n+]2cn(Cc3cccc(Cn4c[n+](Cc5ccc(C#Cc6ccccc6)cc5)c5ccccc54)n3)c3ccccc32)cc1)c1ccccc1 |  |  |  |  |  | Activity [9]: Dose-dependent effect; Activity [1]: Active; Activity [2]: Active; Activity [3]: Active
6 | C(#Cc1ccc(C[n+]2cn(Cc3cccc(Cn4c[n+](Cc5ccc(C#Cc6ccccc6)cc5)c5ccccc54)n3)c3ccccc32)cc1)c1ccccc1.O=S(=O)([N-]S(=O)(=O)C(F)(F)F)C(F)(F)F.O=S(=O)([N-]S(=O)(=O)C(F)(F)F)C(F)(F)F [listing 2 of 2 here] | 5.6 | 10 | 10 | 2.5 | 50 | Activity [10]: Not Active
7 | C(#Cc1ccc(Cn2c[n+](Cc3ccc(C#Cc4ccccc4)cc3)c3ccccc32)cc1)c1ccccc1.[Br-] | 14.8 | 10 | > 100 |  | > 100 | 
8 | C(#Cc1ccc(C[n+]2cn(Cc3cccc(Cn4c[n+](Cc5ccc(C#Cc6ccccc6)cc5)c5ccccc54)n3)c3ccccc32)cc1)c1ccccc1.O=S(=O)([O-])C(F)(F)F.O=S(=O)([O-])C(F)(F)F | 0.46 |  |  | 2.5 |  | Activity [10]: Active; MIC [5]: 2 µM; MIC [6]: 10 µM; hemolysis at 1 h, 25 µM [11]: < 10%; hemolysis at 24 h, 25 µM [12]: 10%; MIC [8]: 25 µM
9 | C(#Cc1ccc(C[n+]2cn(Cc3cccc(Cn4c[n+](Cc5ccc(C#Cc6ccccc6)cc5)c5ccccc54)n3)c3ccccc32)cc1)c1ccccc1.[Br-].[Br-] | 14 |  | 10 | 10 |  | Activity [10]: Not Active; MIC [5]: 10 µM; MIC [8]: 100 µM
10 | C(#Cc1ccc(C[n+]2cn(-c3cccc(-n4c[n+](Cc5ccc(C#Cc6ccccc6)cc5)c5ccccc54)n3)c3ccccc32)cc1)c1ccccc1.O=S(=O)([N-]S(=O)(=O)C(F)(F)F)C(F)(F)F.O=S(=O)([N-]S(=O)(=O)C(F)(F)F)C(F)(F)F | 6.9 | 10 | > 100 |  | > 100 | 
11 | C(#Cc1ccc(Cn2c[n+](Cc3ccc(C#Cc4ccccc4)cc3)c3ccccc32)cc1)c1ccccc1.O=S(=O)([N-]S(=O)(=O)C(F)(F)F)C(F)(F)F [listing 2 of 2 here] |  |  |  |  |  | Activity [3]: Active
